According to ChEMBL document CHEMBL1148485, “Synthesis and biological evaluation of new selective cytotoxic cyclolignans derived from podophyllotoxin” (J Med Chem, 2004):

What was measured:
HeLa [1] = test: Effect on cell cycle evaluated as proportion of cells in G0/G1 phase of the cell cycle at 10E-6 M for 72 hr in HeLa cells; type: functional, Homo sapiens
Outline: (§1)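 HeLa cells were grown in DMEM with 10% heat-inactivated FCS and 2 mM L-glutamine at 37 °C in 5% CO2. They were exposed to 10^-6 to 10^-8 M for 24, 48 or 72 h. Then (3-5)×10^5 cells were fixed overnight in 70% ethanol at 4 °C, PBS-washed, and given 1 mg/mL RNase A plus 20 µg/mL propidium iodide for 1 h at room temperature. DNA content was read by flow cytometry. Sub-G1 (hypodiploid) % counted as apoptotic. Untreated controls were run in parallel. Representative of three independent experiments.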

HeLa [2] = test: Effect on cell cycle evaluated as proportion of cells in G0/G1 phase of the cell cycle at 10E-7 M for 24 hr in HeLa cells; type: functional, Homo sapiens; outline: as §1
HeLa [3] = test: Effect on cell cycle evaluated as proportion of cells in G0/G1 phase of the cell cycle at 10E-8 M for 72 hr in HeLa cells; type: functional, Homo sapiens; outline: as §1
HeLa [4] = test: Effect on cell cycle evaluated as proportion of cells in S phase of the cell cycle at 10E-7 M for 24 hr in HeLa cells; type: functional, Homo sapiens; outline: as §1
HeLa [5] = test: Effect on cell cycle evaluated as proportion of cells in sub-G1 phase (apoptic cells)of the cell cycle at 10E-8 M for 48 hr in HeLa cells; type: functional, Homo sapiens; outline: as §1
HeLa [6] = test: Effect on cell cycle evaluated as proportion of cells in S phase of the cell cycle at 10E-8 M for 72 hr in HeLa cells; type: functional, Homo sapiens; outline: as §1
HeLa [7] = test: Effect on cell cycle evaluated as proportion of cells in G2/M phase of the cell cycle at 10E-7 M for 24 hr in HeLa cells; type: functional, Homo sapiens; outline: as §1
HeLa [8] = test: Effect on cell cycle evaluated as proportion of cells in sub-G1 phase (apoptic cells )of the cell cycle at 10E-8 M for 24 hr in HeLa cells; type: functional, Homo sapiens; outline: as §1
HeLa [9] = test: Effect on cell cycle evaluated as proportion of cells in S phase of the cell cycle at 10E-7 M for 72 hr in HeLa cells; type: functional, Homo sapiens; outline: as §1
HeLa [10] = test: Effect on cell cycle evaluated as proportion of cells in G0/G1 phase of the cell cycle at 10E-6 M for 48 hr in HeLa cells; type: functional, Homo sapiens; outline: as §1
HeLa [11] = test: Effect on cell cycle evaluated as proportion of cells in S phase of the cell cycle at 10E-6 M for 24 hr in HeLa cells; type: functional, Homo sapiens; outline: as §1
HeLa [12] = test: Effect on cell cycle evaluated as proportion of cells in G2/M phase of the cell cycle at 10E-7 M for 72 hr in HeLa cells; type: functional, Homo sapiens; outline: as §1
HeLa [13] = test: Effect on cell cycle evaluated as proportion of cells in S phase of the cell cycle at 10E-6 M for 72 hr in HeLa cells; type: functional, Homo sapiens; outline: as §1
HeLa [14] = test: Effect on cell cycle evaluated as proportion of cells in G2/M phase of the cell cycle at 10E-6 M for 48 hr in HeLa cells; type: functional, Homo sapiens; outline: as §1
HeLa [15] = test: Effect on cell cycle evaluated as proportion of cells in S phase of the cell cycle at 10E-6 M for 48 hr in HeLa cells; type: functional, Homo sapiens; outline: as §1
[16] = Selectivity index is the ratio of IC50 of P-388 cell line to that of HT-29; type: functional
HeLa [17] = test: Effect on cell cycle evaluated as proportion of cells in S phase of the cell cycle at 10E-7 M for 48 hr in HeLa cells; type: functional, Homo sapiens; outline: as §1
HeLa [18] = test: Effect on cell cycle evaluated as proportion of cells in sub-G1 phase of the cell cycle at 10E-7 M for 48 hr in HeLa cells; type: functional, Homo sapiens; outline: as §1
HT-29 = test: In vitro cytotoxicity against HT-29 (human colon carcinoma) cell line.; type: functional, cell-based; settings: Homo sapiens, HT-29
HeLa [19] = test: Effect on cell cycle evaluated as proportion of cells in sub-G1 phase (apoptic cells) of the cell cycle at 10E-6 M for 24 hr in HeLa cells; type: functional, Homo sapiens; outline: as §1
HeLa [20] = test: Effect on cell cycle evaluated as proportion of cells in G0/G1 phase of the cell cycle at 10E-7 M for 48 hr in HeLa cells; type: functional, Homo sapiens; outline: as §1
HeLa [21] = test: Effect on cell cycle evaluated as proportion of cells in G0/G1 phase of the cell cycle at 10E-8 M for 48 hr in HeLa cells; type: functional, Homo sapiens; outline: as §1
HeLa [22] = test: Effect on cell cycle evaluated as proportion of cells in sub-G1 phase(apoptic cells) of the cell cycle at 10E-8 M for 72 hr in HeLa cells; type: functional, Homo sapiens; outline: as §1
HeLa [23] = test: Effect on cell cycle evaluated as proportion of cells in G2/M phase of the cell cycle at 10E-8 M for 24 hr in HeLa cells; type: functional, Homo sapiens; outline: as §1
HeLa [24] = test: Effect on cell cycle evaluated as proportion of cells in G2/M phase of the cell cycle at 10E-7 M for 48 hr in HeLa cells; type: functional, Homo sapiens; outline: as §1
HeLa [25] = test: Effect on cell cycle evaluated as proportion of cells in G2/M phase of the cell cycle at 10E-6 M for 72 hr in HeLa cells; type: functional, Homo sapiens; outline: as §1
HeLa [26] = test: Effect on cell cycle evaluated as proportion of cells in sub-G1 (apoptic cells) phase of the cell cycle at 10E-6 M for 72 hr in HeLa cells; type: functional, Homo sapiens; outline: as §1
HeLa [27] = test: Effect on cell cycle evaluated as proportion of cells in G0/G1 phase of the cell cycle at 10E-6 M for 24 hr in HeLa cells; type: functional, Homo sapiens; outline: as §1
HeLa [28] = test: Effect on cell cycle evaluated as proportion of cells in S phase of the cell cycle at 10E-8 M for 24 hr in HeLa cells; type: functional, Homo sapiens; outline: as §1
HeLa [29] = test: Effect on cell cycle evaluated as proportion of cells in sub-G1 (apoptic cells) phase of the cell cycle at 10E-7 M for 72 hr in HeLa cells; type: functional, Homo sapiens; outline: as §1
HeLa [30] = test: Effect on cell cycle evaluated as proportion of cells in sub-G1 phase (apoptic cells) of the cell cycle at 10E-7 M for 24 hr in HeLa cells; type: functional, Homo sapiens; outline: as §1
HeLa [31] = test: Effect on cell cycle evaluated as proportion of cells in G2/M phase of the cell cycle at 10E-6 M for 24 hr in HeLa cells; type: functional, Homo sapiens; outline: as §1
HeLa [32] = test: Effect on cell cycle evaluated as proportion of cells in G0/G1 phase of the cell cycle at 10E-7 M for 72 hr in HeLa cells; type: functional, Homo sapiens; outline: as §1
HeLa [33] = test: Effect on cell cycle evaluated as proportion of cells in G2/M phase of the cell cycle at 10E-8 M for 48 hr in HeLa cells; type: functional, Homo sapiens; outline: as §1
HeLa [34] = test: Effect on cell cycle evaluated as proportion of cells in sub-G1 (apoptic cells) phase of the cell cycle at 10E-6 M for 48 hr in HeLa cells; type: functional, Homo sapiens; outline: as §1
HeLa [35] = test: Effect on cell cycle evaluated as proportion of cells in G0/G1 phase of the cell cycle at 10E-8 M for 24 hr in HeLa cells; type: functional, Homo sapiens; outline: as §1
HeLa [36] = test: Effect on cell cycle evaluated as proportion of cells in S phase of the cell cycleG2/M at 10E-8 M for 72 hr in HeLa cells; type: functional, Homo sapiens; outline: as §1
HeLa [37] = test: Effect on cell cycle evaluated as proportion of cells in S phase of the cell cycle at 10E-8 M for 48 hr in HeLa cells; type: functional, Homo sapiens; outline: as §1

Molecule `COc1cc([C@@H]2c3cc4c(cc3[C@H](O)[C@H]3COC(=O)[C@H]23)OCO4)cc(OC)c1OC` [PODOFILOX] has an Activity (HeLa [1]) of 7.1%, an Activity (HeLa [2]) of 2.2% and an Activity (HeLa [3]) of 13.9%. For the same molecule, the Activity (HeLa [4]) was 4.5%, the Activity (HeLa [5]) was 68.4% and the Activity (HeLa [6]) was 4.1%. For the same molecule, the Activity (HeLa [7]) was 91.7%, the Activity (HeLa [8]) was 1.4% and the Activity (HeLa [9]) was 2.5%. For the same molecule, the Activity (HeLa [10]) was 9.7%, the Activity (HeLa [11]) was 4.2% and the Activity (HeLa [12]) was 0.2%. It also gave an Activity (HeLa [13]) of 3.4%, an Activity (HeLa [14]) of 18% and an Activity (HeLa [15]) of 10%. For the same molecule, the Selectivity index [16] was 0.5, the Activity (HeLa [17]) was 10.5% and the Activity (HeLa [18]) was 59%. For the same molecule, the IC50 (HT-29) was 24 nM, the Activity (HeLa [19]) was 1.5% and the Activity (HeLa [20]) was 11%. It also gave an Activity (HeLa [21]) of 16.1%, an Activity (HeLa [22]) of 81.8% and an Activity (HeLa [23]) of 71.7%. The Activity (HeLa [24]) was 19.5%, the Activity (HeLa [25]) was 0.2% and the Activity (HeLa [26]) was 89.3%. The Activity (HeLa [27]) was 2.2%, the Activity (HeLa [28]) was 4.3% and the Activity (HeLa [29]) was 88.1%. The Activity (HeLa [30]) was 1.6%, the Activity (HeLa [31]) was 92.1% and the Activity (HeLa [32]) was 9.2%. For the same molecule, the Activity (HeLa [33]) was 5.8%, the Activity (HeLa [34]) was 62.3% and the Activity (HeLa [35]) was 22.6%. The Activity (HeLa [36]) was 0.2% and the Activity (HeLa [37]) was 9.7%.
